Test results as given in ChEMBL document CHEMBL3769305, “Glucose-functionalized amino-OPEs as biocompatible photosensitizers in PDT” (Eur J Med Chem, 2016).
Active and inactive are the calls of the source. The calls are words filed in the database; no cut-off is given here.

Columns and labels:
HaCaT [1] = experiment: Induction of cell morphological changes in human HaCaT cells assessed as cell elongation at 3 to 5 uM after 24 hrs by Hoechst 33258 staining-based phase contrast microscopy in presence of UVA light
HaCaT [2] = experiment: Phototoxicity against human HaCaT cells assessed as cell lethality at 3 to 250 uM incubated for 6 hrs followed by UV irradiation at 2 J/cm'2 measured after 24 hrs by MTT assay; assay type: cell-based
Summary of the method: (§1)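 Cultures at 60–70% confluence were loaded with the photosensitizer for 6 h in medium with 1% FBS and <0.5% DMSO. Medium was then replaced and cells were irradiated with UVA (300–400 nm, 15.9 W/m² at 10 cm), then washed and kept in complete medium for 24 h. Survival was read by MTT (50 µg/mL, 4 h, 542 nm) as % of untreated control OD.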

[3] = Drug uptake in endoplasmic reticulum of human HeLa cells at 1 uM after 6 hrs by ER-tracker dye-based fluorescence microscopy; assay type: ADME, cell-based
Summary of the method: (§2)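 Cells grown on glass coverslips were incubated with 1×10^-6 M photosensitizer for 6 h at 37 °C, washed twice in PBS and imaged live by fluorescence microscopy. Organelle probes (ER-Tracker, ex 374/em 430 nm; NBD-Golgi, ex 466/em 536 nm) were applied for 30 min at the supplier's concentrations, and their patterns were compared with the compound signal.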

[4] = Dark toxicity against human HeLa cells assessed as cell survival at 10 uM incubated for 6 hrs measured after 24 hrs by MTT assay; assay type: cell-based; conditions: read-out: Survival
Summary of the method: (§3)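 Cells (HaCaT and HeLa in DMEM, HEp-2 in RPMI, each with 10% FBS, at 37 °C and 5% CO2) were treated at 60–70% confluence. The compound was added from a 10^-3 M DMSO stock in medium with 1% FBS (final DMSO <0.5%) at 3·10^-6 to 2.5·10^-5 M and kept in the dark (6 h per table footnote, 18 h per methods). After 24 h, MTT at 50 µg/mL for 4 h, read at 542 nm as % of control OD.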

HaCaT [5] = experiment: Phototoxicity against human HaCaT cells assessed as appearance of rounded cells at LD50 after 24 hrs by acridine orange/ethidium bromide staining-based assay in presence of 0.25 to 0.5 J/cm'2 UVA light; assay type: cell-based
Summary of the method: (§4)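 Cells (HaCaT, HeLa in DMEM; HEp-2 in RPMI; 10% FBS) at 60–70% confluence were incubated 6 h with 3·10^-6 M photosensitizer (DMSO stock diluted in medium with 1% FBS, final DMSO <0.5%). Medium was replaced and cells were given 0.25 J/cm² UVA (300–400 nm). 24 h later, cells were stained live with 50 µg/ml AO plus 50 µg/ml EtBr in PBS. Within 15 min, 200 cells per condition were scored as living, rounded, apoptotic or necrotic.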

[6] = Dark toxicity against human HaCaT cells assessed as cell survival at 3 uM incubated for 6 hrs measured after 24 hrs by MTT assay; assay type: cell-based; conditions: read-out: Survival; summary of the method: as §3
[7] = Drug uptake in golgi apparatus of human Hep2 cells at 1 uM after 6 hrs by NBD dye-based fluorescence microscopy; assay type: ADME, cell-based; conditions: hep-2, 6 h; summary of the method: as §2
[8] = Phototoxicity against human Hep2 cells assessed as cell lethality at 3 to 250 uM incubated for 6 hrs followed by UV irradiation at 0.5 J/cm'2 measured after 24 hrs by MTT assay; assay type: functional, HEp-2; summary of the method: as §1
[9] = Dark toxicity against human HeLa cells assessed as cell survival at 5 uM incubated for 6 hrs measured after 24 hrs by MTT assay; assay type: cell-based; conditions: read-out: Survival; summary of the method: as §3
[10] = Dark toxicity against human HaCaT cells assessed as cell survival at 10 uM incubated for 6 hrs measured after 24 hrs by MTT assay; assay type: cell-based; conditions: read-out: Survival; summary of the method: as §3
HEp-2 [11] = experiment: Induction of cell morphological changes in human Hep2 cells assessed as cytoplasmic retraction at 3 to 5 uM after 24 hrs by Hoechst 33258 staining-based phase contrast microscopy in presence of UVA light; assay type: functional
HaCaT [12] = experiment: Induction of necrotic morphological changes in human HaCaT cells at LD50 after 24 hrs by Hoechst 33258 staining-based fluorescence microscopy in presence of UVA light; assay type: cell-based
HeLa [13] = experiment: Induction of cell morphological changes in human HeLa cells assessed as deep deformation of cell membrane at LD90 after 24 hrs by Hoechst 33258 staining-based phase contrast microscopy in presence of 1 to 2 J/Cm'2 UVA light; assay type: functional
HeLa [14] = experiment: Phototoxicity against human HeLa cells assessed as cell lethality at 3 to 250 uM incubated for 6 hrs followed by UV irradiation at 1 J/cm'2 measured after 24 hrs by MTT assay; assay type: functional; summary of the method: as §1
[15] = Drug uptake in human Hep2 cells at 1 uM after 6 hrs by fluorescence microscopy; assay type: ADME, cell-based; conditions: hep-2, 6 h
Summary of the method: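 Cells on glass coverslips at 60–70% confluence were exposed to 1×10^-6 M compound in medium with 1% FBS (DMSO <0.5%) for 6 h at 37 °C. After two PBS washes they were imaged live under UV excitation (365 nm), with blue excitation (460–490 nm) also used. Untreated cells served as autofluorescence controls.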

HEp-2 [16] = experiment: Induction of microtubule disruption in human Hep2 cells assessed as appearance of extrapoles at LD50 after 24 hrs by immunofluorescence assay in presence of UVA light; assay type: cell-based
HeLa [17] = experiment: Phototoxicity against human HeLa cells assessed as appearance of rounded cells at LD50 after 24 hrs by acridine orange/ethidium bromide staining-based assay in presence of 0.25 to 0.5 J/cm'2 UVA light; assay type: functional, cell-based; summary of the method: as §4
[18] = Drug uptake in golgi apparatus of human HaCaT cells at 1 uM after 6 hrs by NBD dye-based fluorescence microscopy; assay type: ADME, cell-based; summary of the method: as §2
[19] = Drug uptake in golgi apparatus of human HeLa cells at 1 uM after 6 hrs by NBD dye-based fluorescence microscopy; assay type: ADME, cell-based; summary of the method: as §2
HEp-2 [20] = experiment: Induction of cell morphological changes in human Hep2 cells assessed as cell detachment from substrate at 3 to 5 uM after 24 hrs by Hoechst 33258 staining-based phase contrast microscopy in presence of UVA light; assay type: functional
[21] = Induction of microtubule disruption in human HaCaT cells at LD50 after 24 hrs by immunofluorescence assay in presence of UVA light; assay type: cell-based
HaCaT [22] = experiment: Induction of necrosis in human HaCaT cells at LD50 after 24 hrs by acridine orange/ethidium bromide staining-based assay in presence of 0.25 to 0.5 J/cm'2 UVA light; assay type: cell-based
[23] = Induction of microtubule disruption in human HeLa cells assessed as abnormality in chromosome distribution at LD50 after 24 hrs by immunofluorescence assay in presence of UVA light; assay type: cell-based
HEp-2 [24] = experiment: Induction of cell morphological changes in human Hep2 cells assessed as cellular stretching at 3 to 5 uM after 24 hrs by Hoechst 33258 staining-based phase contrast microscopy in presence of UVA light; assay type: functional
HEp-2 [25] = experiment: Induction of necrosis in human Hep2 cells at LD50 after 24 hrs by acridine orange/ethidium bromide staining-based assay in presence of 0.25 to 0.5 J/cm'2 UVA light; assay type: functional, cell-based; summary of the method: as §4
HeLa [26] = experiment: Phototoxicity against human HeLa cells incubated for 6 hrs followed by UV irradiation at 0.25 J/cm'2 measured after 24 hrs by MTT assay; assay type: functional; summary of the method: as §1

Structure (SMILES) | Activity (HaCaT [1]) | mortality (HaCaT [2]) [%] | Drug uptake [3] | viability at 6 h, 10 µM [4] [%] | Activity (HaCaT [5]) | viability at 6 h, 3 µM [6] [%] | Drug uptake [7] | mortality [8] [%] | viability at 6 h, 5 µM [9] [%] | viability at 6 h, 10 µM [10] [%] | Activity (HEp-2 [11]) | Activity (HaCaT [12]) | Activity (HeLa [13]) | mortality (HeLa [14]) [%] | Drug uptake [15] | Activity (HEp-2 [16]) | Activity (HeLa [17]) | Drug uptake [18] | Drug uptake [19] | Activity (HEp-2 [20]) | also measured
COc1cc(C#Cc2ccc(C#Cc3cc(OC)c(C#CCO[C@@H]4O[C@H](CO)[C@@H](O)[C@H](O)[C@H]4O)cc3OC)c(N(C)C)c2)c(OC)cc1C#CCO[C@@H]1O[C@H](CO)[C@@H](O)[C@H](O)[C@H]1O | Toxic | > 50 | Active | 82.2 | Toxic | 92.4 | Active | >50 | 95.4 | 71.5 | Active | Toxic | Active | >50 | Active | Active | Active | Active | Active | Active | Activity [21]: Toxic; Activity (HaCaT [22]): Toxic; Activity [23]: Active; Activity (HEp-2 [24]): Active; Activity (HEp-2 [25]): Active; LD50 (HeLa [26]): 3 ×10⁻⁶ M
COc1cc(C#Cc2ccc(C#CCO[C@@H]3O[C@H](CO)[C@@H](O)[C@H](O)[C@H]3O)cc2N(C)C)c(OC)cc1C#Cc1ccc(C#CCO[C@@H]2O[C@H](CO)[C@@H](O)[C@H](O)[C@H]2O)cc1N(C)C | Toxic | > 50 | Active | 76.9 | Toxic | 91.5 | Active | >50 | 93.5 | 70.2 | Active | Toxic | Active | >50 | Active | Active | Active | Active | Active | Active | Activity [21]: Toxic; Activity (HaCaT [22]): Toxic; Activity [23]: Active; Activity (HEp-2 [24]): Active; Activity (HEp-2 [25]): Active; LD50 (HeLa [26]): 3 ×10⁻⁶ M
